The text below walks through data of ChEMBL document CHEMBL3608210, “LC-MS- and (1)H NMR Spectroscopy-Guided Identification of Antifungal Diterpenoids from Sagittaria latifolia” (J Nat Prod, 2015).

Converted amounts (≈) assume the structure as drawn. The source made the active and inactive calls.

The test system of assay [1] is Cryptococcus bacillisporus. The assay can be described thus: Antifungal activity against Cryptococcus gattii ATCC 32609 assessed as inhibition of microbial growth incubated for 72 hrs at 30 degC by modified CLSI protocol based method. The class given is functional, organism-based. Particulars: ATCC 32609, 72 h. In a few lines:
(§1)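 Strains were obtained from ATCC, and amphotericin B served as the positive control. IC50 was the concentration giving 50% growth inhibition of fungal cells. MIC was the lowest concentration allowing no detectable growth. The highest concentration tested was 20 μg/mL.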

Assay [2] deals with Cryptococcus neoformans. The assay can be described thus: Antifungal activity against Cryptococcus neoformans ATCC 90113 assessed as inhibition of microbial growth incubated for 72 hrs at 30 degC by modified CLSI protocol based method. The class given is functional, organism-based. The note with it: ATCC 90113, 72 h. In a few lines: as §1
The test system of assay [3] is LLC-PK1. The assay can be described thus: Cytotoxicity against pig LLC-PK1 cells assessed as reduction in cell viability incubated for 48 hrs by neutral red based assay. Particulars: Sus scrofa, LLC-PK1, 48 h. The gist of the method: (§2)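 Vero (African green monkey kidney […]) and LLC-PK1 (pig kidney epithelial) cells were obtained from ATCC. Cytotoxicity was read by neutral red uptake, with doxorubicin as the positive control. IC50 was taken as the concentration giving 50% growth inhibition of the mammalian cells.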

Assay [4] has as its system Vero. The assay can be described thus: Cytotoxicity against african green monkey Vero cells assessed as reduction in cell viability incubated for 48 hrs by neutral red based assay. Particulars: Chlorocebus sabaeus. The gist of the method:
as §2

The subject of assay [5] is Cryptococcus neoformans. Briefly: Antifungal activity against Cryptococcus neoformans ATCC 90113 assessed as inhibition of microbial growth at 20 ug/ml incubated for 72 hrs at 30 degC by modified CLSI protocol based method. Format: functional, organism-based. The gist of the method: as §1

One may read the IC50 as the point on the concentration scale where inhibition reaches its midpoint. The MIC is the smallest concentration in the dilution series that meets the test's criterion for growth inhibition. For `C[C@@H]1[C@H](O)[C@@H](C)/C=C/C=C/C=C/C=C/C=C/C=C/C=C/[C@H](O[C@@H]2O[C@H](C)[C@@H](O)[C@H](N)[C@@H]2O)C[C@@H]2O[C@](O)(C[C@@H](O)C[C@@H](O)[C@H](O)CC[C@@H](O)C[C@@H](O)CC(=O)O[C@H]1C)C[C@H](O)[C@H]2C(=O)O` [AMPHOTERICIN B], in assay [1], the IC50 came to 0.1 µg/mL and the MIC was 0.3 µg/mL. In assay [2], the minimum inhibitory concentration (MIC) amounted to 0.7 µg/mL.

On to `C=C[C@@]1(C)CC[C@H]2C(=CC[C@H]3[C@@](C)(CO[C@@H]4O[C@@H](CO)[C@H](O)[C@H]4O)CCC[C@]23C)C1`, for which the IC50 in assay [1] is 1.8 µg/mL; in assay [3], 21.5 µg/mL (≈ 51.1 µM); in assay [4] it was 30 µg/mL (≈ 71.3 µM); in assay [2], 3.7 µg/mL. In addition, the MIC in assay [1] is 20 µg/mL; in assay [2] it was more than 20 µg/mL.

Regarding `COc1cccc2c1C(=O)c1c(O)c3c(c(O)c1C2=O)C[C@@](O)(C(=O)CO)C[C@@H]3O[C@H]1C[C@H](N)[C@H](O)[C@H](C)O1` [DOXORUBICIN], the IC50 in assay [3] worked out at 0.4 µg/mL (≈ 0.736 µM); in assay [4], 5.4 µg/mL (≈ 9.94 µM).

Regarding `C=C[C@@]1(C)CC[C@H]2C(=CC[C@H]3[C@@](C)(CO)CCC[C@]23C)C1`, the IC50 in assay [1] turned out to be 6.8 µg/mL; in assay [3] it was 42.5 µg/mL (≈ 147 µM); in assay [4], 37.5 µg/mL (≈ 130 µM); in assay [2] it was 9.2 µg/mL. The MIC is 20 µg/mL in assay [1] and more than 20 µg/mL in assay [2].

Regarding `C=C[C@@]1(C)CC[C@H]2C(=CC[C@H]3[C@@](C)(CO[C@@H]4O[C@@H](COC(C)=O)[C@H](O)[C@H]4O)CCC[C@]23C)C1`, the “growth inhibition (GI)” value in assay [5] is “inactive”.
